# Data: ChEMBL document CHEMBL4130549, “Synthesis and bioactivities study of new antibacterial peptide mimics: The dialkyl cationic amphiphiles” (Eur J Med Chem, 2018)
# Active and inactive are the calls of the source. The rule behind the calls is not given here.
# Legend:
# [1] = Hemolytic activity in sheep RBC after 1 hr; assay type: ADME, cell-based, Ovis aries, Erythrocyte; conditions: sheep red blood cells (erythrocytes)
# Outline: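 Sheep RBCs suspended at 5% in PBS; 150 µL added to 50 µL compound dilutions (5120 to 10 µg/mL series). Incubated 1 h at 37 °C, then centrifuged; supernatant absorbance read at 540 nm. Lysis (%) = (A−A0)/(Atotal−A0)×100, with untreated 5% RBC as A0 and 0.1% Triton X-100 as total.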
# Enterobacteriaceae [2] = experiment: Antibacterial activity against NDM-1-producing Enterobacteriaceae isolate N4 after 16 to 20 hrs by broth microdilution method; assay type: functional
# Outline: (§1)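 Broth microdilution per CLSI in cation-adjusted Mueller-Hinton broth; 4-6 h cultures (~10⁸ CFU/mL) diluted to ~10⁶ CFU/mL and mixed 1:1 with twofold dilutions of water-dissolved compound (256 to 0.5 µg/mL). Incubated 16-20 h at 37 °C; MIC read visually. Each concentration run in duplicate, whole experiment repeated at least twice. MRSA, KPC and NDM-1 strains were clinical isolates.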
# Klebsiella pneumoniae [3] = experiment: Antibacterial activity against carbapenemase-producing Klebsiella pneumoniae isolate K10 after 16 to 20 hrs by broth microdilution method; assay type: functional; outline: as §1
# Enterobacteriaceae [4] = experiment: Antibacterial activity against NDM-1-producing Enterobacteriaceae isolate N6 after 16 to 20 hrs by broth microdilution method; assay type: functional; outline: as §1
# Enterobacteriaceae [5] = experiment: Antibacterial activity against NDM-1-producing Enterobacteriaceae isolate N10 after 16 to 20 hrs by broth microdilution method; assay type: functional; outline: as §1
# Klebsiella pneumoniae [6] = experiment: Antibacterial activity against carbapenemase-producing Klebsiella pneumoniae isolate K3 after 16 to 20 hrs by broth microdilution method; assay type: functional; outline: as §1
# Klebsiella pneumoniae [7] = experiment: Antibacterial activity against carbapenemase-producing Klebsiella pneumoniae isolate K7 after 16 to 20 hrs by broth microdilution method; assay type: functional; outline: as §1
# Staphylococcus aureus [8] = experiment: Antibacterial activity against Staphylococcus aureus ATCC 29213 after 16 to 20 hrs by broth microdilution method; assay type: functional
# Outline: (§2)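 CLSI broth microdilution in cation-adjusted Mueller-Hinton broth. A 4-6 h culture was diluted to about 10⁶ CFU/mL and mixed 1:1 with twofold compound dilutions (256–0.5 µg/mL before mixing) prepared from aqueous stocks. Plates were incubated at 37 °C for 16-20 h. Each concentration was tested in duplicate, and the experiment was repeated at least twice.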
# Enterobacteriaceae [9] = experiment: Antibacterial activity against NDM-1-producing Enterobacteriaceae isolate N9 after 16 to 20 hrs by broth microdilution method; assay type: functional; outline: as §1
# Staphylococcus aureus [10] = experiment: Antibacterial activity against methicillin-resistant Staphylococcus aureus isolate M1 after 16 to 20 hrs by broth microdilution method; assay type: functional; outline: as §2
# Staphylococcus aureus [11] = experiment: Antibacterial activity against methicillin-resistant Staphylococcus aureus isolate M9 after 16 to 20 hrs by broth microdilution method; assay type: functional; outline: as §2
# Staphylococcus aureus [12] = experiment: Antibacterial activity against methicillin-resistant Staphylococcus aureus isolate M4 after 16 to 20 hrs by broth microdilution method; assay type: functional; outline: as §2
# Klebsiella pneumoniae [13] = experiment: Antibacterial activity against carbapenemase-producing Klebsiella pneumoniae isolate K1 after 16 to 20 hrs by broth microdilution method; assay type: functional; outline: as §1
# Enterococcus faecalis = experiment: Antibacterial activity against Enterococcus faecalis after 16 to 20 hrs by broth microdilution method; assay type: functional; outline: as §1
# Staphylococcus aureus [14] = experiment: Antibacterial activity against methicillin-resistant Staphylococcus aureus isolate M7 after 16 to 20 hrs by broth microdilution method; assay type: functional; outline: as §2
# Klebsiella pneumoniae [15] = experiment: Antibacterial activity against carbapenemase-producing Klebsiella pneumoniae isolate K8 after 16 to 20 hrs by broth microdilution method; assay type: functional; outline: as §1
# Enterobacteriaceae [16] = experiment: Antibacterial activity against NDM-1-producing Enterobacteriaceae isolate N1 after 16 to 20 hrs by broth microdilution method; assay type: functional; outline: as §1
# Klebsiella pneumoniae [17] = experiment: Antibacterial activity against carbapenemase-producing Klebsiella pneumoniae isolate K9 after 16 to 20 hrs by broth microdilution method; assay type: functional; outline: as §1
# Staphylococcus aureus [18] = experiment: Antibacterial activity against methicillin-resistant Staphylococcus aureus isolate M5 after 16 to 20 hrs by broth microdilution method; assay type: functional; outline: as §2
# Klebsiella pneumoniae [19] = experiment: Antibacterial activity against carbapenemase-producing Klebsiella pneumoniae after 16 to 20 hrs by broth microdilution method; assay type: functional; outline: as §1
# Staphylococcus aureus [20] = experiment: Antibacterial activity against methicillin-resistant Staphylococcus aureus isolate M8 after 16 to 20 hrs by broth microdilution method; assay type: functional; outline: as §2
# Salmonella enterica = experiment: Antibacterial activity against Salmonella enterica after 16 to 20 hrs by broth microdilution method; assay type: functional; outline: as §1
# Escherichia coli [21] = experiment: Induction of inner membrane permeabilization in Escherichia coli ATCC 25922 at 20 ug/ml measured every 2 mins for 12 mins by propidium iodide staining based fluorescence assay; assay type: functional, organism-based
# Outline: (§3)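 Mid-log cells (~10^8 CFU/mL) pre-incubated with propidium iodide (10 µM, 50 µL), 30 min for S. aureus and 40 min for E. coli. Fluorescence (ex 535/em 617 nm) read for 8 min, then compound added to 20 µg/mL final and monitored every 2 min for 12 min. Water-treated control.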
# Enterobacteriaceae [22] = experiment: Antibacterial activity against NDM-1-producing Enterobacteriaceae isolate N2 after 16 to 20 hrs by broth microdilution method; assay type: functional; outline: as §1
# Enterobacteriaceae [23] = experiment: Antibacterial activity against NDM-1-producing Enterobacteriaceae after 16 to 20 hrs by broth microdilution method; assay type: functional; outline: as §1
# Staphylococcus aureus [24] = experiment: Induction of cytoplasmic membrane depolarization in Staphylococcus aureus ATCC 29213 at 20 ug/ml measured every 2 mins for 12 mins by diSC35 staining based fluorescence assay; assay type: functional, organism-based
# Outline: (§4)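 Mid-log cells (4–6 h) pelleted, washed and resuspended (~10^8 CFU/mL) in PBS for S. aureus, or in 5 mM HEPES, 5 mM glucose and 100 mM KCl (1:1:1) for E. coli. Preloaded with diSC35 (10 µM, 50 µL), 30 min for S. aureus and 40 min plus EDTA (200 µM, 50 µL) for E. coli. Baseline read 8 min (ex 622/em 670 nm), then compound added to 20 µg/mL final and read every 2 min for 12 min. Water control.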
# Enterobacteriaceae [25] = experiment: Antibacterial activity against NDM-1-producing Enterobacteriaceae isolate N8 after 16 to 20 hrs by broth microdilution method; assay type: functional; outline: as §1
# Staphylococcus aureus [26] = experiment: Antibacterial activity against methicillin-resistant Staphylococcus aureus isolate M6 after 16 to 20 hrs by broth microdilution method; assay type: functional; outline: as §2
# Staphylococcus aureus [27] = experiment: Induction of inner membrane permeabilization in Staphylococcus aureus ATCC 29213 at 20 ug/ml measured every 2 mins for 12 mins by propidium iodide staining based fluorescence assay; assay type: functional, organism-based; outline: as §3
# Staphylococcus aureus [28] = experiment: Antibacterial activity against methicillin-resistant Staphylococcus aureus isolate M3 after 16 to 20 hrs by broth microdilution method; assay type: functional; outline: as §2
# Klebsiella pneumoniae [29] = experiment: Antibacterial activity against carbapenemase-producing Klebsiella pneumoniae isolate K2 after 16 to 20 hrs by broth microdilution method; assay type: functional; outline: as §1
# Enterobacteriaceae [30] = experiment: Antibacterial activity against NDM-1-producing Enterobacteriaceae isolate N7 after 16 to 20 hrs by broth microdilution method; assay type: functional; outline: as §1
# Staphylococcus aureus [31] = experiment: Antibacterial activity against methicillin-resistant Staphylococcus aureus isolate M10 after 16 to 20 hrs by broth microdilution method; assay type: functional; outline: as §2
# Klebsiella pneumoniae [32] = experiment: Antibacterial activity against carbapenemase-producing Klebsiella pneumoniae isolate K6 after 16 to 20 hrs by broth microdilution method; assay type: functional; outline: as §1
# Enterobacteriaceae [33] = experiment: Antibacterial activity against NDM-1-producing Enterobacteriaceae isolate N3 after 16 to 20 hrs by broth microdilution method; assay type: functional; outline: as §1
# Staphylococcus aureus [34] = experiment: Antibacterial activity against methicillin-resistant Staphylococcus aureus isolate M2 after 16 to 20 hrs by broth microdilution method; assay type: functional; outline: as §2
# Enterobacteriaceae [35] = experiment: Antibacterial activity against NDM-1-producing Enterobacteriaceae isolate N5 after 16 to 20 hrs by broth microdilution method; assay type: functional; outline: as §1
# Staphylococcus aureus [36] = experiment: Antibacterial activity against methicillin-resistant Staphylococcus aureus after 16 to 20 hrs by broth microdilution method; assay type: functional; outline: as §2
# Klebsiella pneumoniae [37] = experiment: Antibacterial activity against carbapenemase-producing Klebsiella pneumoniae isolate K5 after 16 to 20 hrs by broth microdilution method; assay type: functional; outline: as §1
# Escherichia coli [38] = experiment: Antibacterial activity against Escherichia coli ATCC 25922 after 16 to 20 hrs by broth microdilution method; assay type: functional; outline: as §1
# Escherichia coli [39] = experiment: Induction of cytoplasmic membrane depolarization in Escherichia coli ATCC 25922 at 20 ug/ml measured every 2 mins for 12 mins by diSC35 staining based fluorescence assay; assay type: functional, organism-based; outline: as §4
# Escherichia coli [40] = experiment: Induction of outer membrane permeabilization in Escherichia coli ATCC 25922 at 20 ug/ml measured every 2 mins for 12 mins by NPN staining based fluorescence assay; assay type: functional, organism-based
# Outline: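 Mid-log E. coli (~10^8 CFU/mL) in black plates pre-incubated about 40 min with NPN (10 µM, 50 µL). Baseline read 8 min (ex 350/em 420 nm), then compound added to 20 µg/mL final and fluorescence followed every 2 min for 12 min. Water-treated control.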
# Klebsiella pneumoniae [41] = experiment: Antibacterial activity against carbapenemase-producing Klebsiella pneumoniae isolate K4 after 16 to 20 hrs by broth microdilution method; assay type: functional; outline: as §1
smiles,measurement,setting,value
CCCCCCCCN(CCCCCCCC)C(=O)[C@H](C)N.Cl,HC50 at 1 h,[1],306 µg/mL
same,MIC,Enterobacteriaceae [2],64 µg/mL
same,MIC,Klebsiella pneumoniae [3],16 µg/mL
same,MIC,Enterobacteriaceae [4],64 µg/mL
same,MIC,Enterobacteriaceae [5],64 µg/mL
same,MIC,Klebsiella pneumoniae [6],16 µg/mL
same,MIC,Klebsiella pneumoniae [7],32 µg/mL
same,MIC,Staphylococcus aureus [8],4 µg/mL
same,MIC,Enterobacteriaceae [9],64 µg/mL
same,MIC,Staphylococcus aureus [10],4 µg/mL
same,MIC,Staphylococcus aureus [11],4 µg/mL
same,MIC,Staphylococcus aureus [12],4 µg/mL
same,MIC,Klebsiella pneumoniae [13],16 µg/mL
same,MIC,Enterococcus faecalis,8 µg/mL
same,MIC,Staphylococcus aureus [14],4 µg/mL
same,MIC,Klebsiella pneumoniae [15],16 µg/mL
same,MIC,Enterobacteriaceae [16],64 µg/mL
same,MIC,Klebsiella pneumoniae [17],16 µg/mL
same,MIC,Staphylococcus aureus [18],4 µg/mL
same,MIC,Klebsiella pneumoniae [19],16 µg/mL
same,MIC,Staphylococcus aureus [20],4 µg/mL
same,MIC,Salmonella enterica,32 µg/mL
same,Activity,Escherichia coli [21],Active
same,MIC,Enterobacteriaceae [22],64 µg/mL
same,MIC,Enterobacteriaceae [23],64 µg/mL
same,Activity,Staphylococcus aureus [24],Active
same,MIC,Enterobacteriaceae [25],64 µg/mL
same,MIC,Staphylococcus aureus [26],4 µg/mL
same,Activity,Staphylococcus aureus [27],Active
same,MIC,Staphylococcus aureus [28],4 µg/mL
same,MIC,Klebsiella pneumoniae [29],16 µg/mL
same,MIC,Enterobacteriaceae [30],64 µg/mL
same,MIC,Staphylococcus aureus [31],4 µg/mL
same,MIC,Klebsiella pneumoniae [32],32 µg/mL
same,MIC,Enterobacteriaceae [33],64 µg/mL
same,MIC,Staphylococcus aureus [34],4 µg/mL
same,MIC,Enterobacteriaceae [35],64 µg/mL
same,MIC,Staphylococcus aureus [36],4 µg/mL
same,MIC,Klebsiella pneumoniae [37],32 µg/mL
same,MIC,Escherichia coli [38],4 µg/mL
same,Activity,Escherichia coli [39],Active
same,Activity,Escherichia coli [40],Active
same,MIC,Klebsiella pneumoniae [41],32 µg/mL
CCCCCCCN(CCCCCCC)C(=O)[C@@H](N)CCCCN.Cl.Cl,HC50 at 1 h,[1],434 µg/mL
same,MIC,Enterobacteriaceae [2],32 µg/mL
same,MIC,Klebsiella pneumoniae [3],16 µg/mL
same,MIC,Enterobacteriaceae [4],16 µg/mL
same,MIC,Enterobacteriaceae [5],16 µg/mL
same,MIC,Klebsiella pneumoniae [6],16 µg/mL
same,MIC,Klebsiella pneumoniae [7],16 µg/mL
same,MIC,Staphylococcus aureus [8],8 µg/mL
same,MIC,Enterobacteriaceae [9],16 µg/mL
same,MIC,Staphylococcus aureus [10],8 µg/mL
same,MIC,Staphylococcus aureus [11],4 µg/mL
same,MIC,Staphylococcus aureus [12],16 µg/mL
same,MIC,Klebsiella pneumoniae [13],16 µg/mL
same,MIC,Enterococcus faecalis,8 µg/mL
same,MIC,Staphylococcus aureus [14],4 µg/mL
same,MIC,Klebsiella pneumoniae [15],16 µg/mL
same,MIC,Enterobacteriaceae [16],32 µg/mL
same,MIC,Klebsiella pneumoniae [17],16 µg/mL
same,MIC,Staphylococcus aureus [18],8 µg/mL
same,MIC,Klebsiella pneumoniae [19],16 µg/mL
same,MIC,Staphylococcus aureus [20],8 µg/mL
same,MIC,Salmonella enterica,16 µg/mL
same,Activity,Escherichia coli [21],Active
same,MIC,Enterobacteriaceae [22],32 µg/mL
same,MIC,Enterobacteriaceae [23],16 µg/mL
same,Activity,Staphylococcus aureus [24],Active
same,MIC,Enterobacteriaceae [25],32 µg/mL
same,MIC,Staphylococcus aureus [26],4 µg/mL
same,Activity,Staphylococcus aureus [27],Active
same,MIC,Staphylococcus aureus [28],16 µg/mL
same,MIC,Klebsiella pneumoniae [29],16 µg/mL
same,MIC,Enterobacteriaceae [30],32 µg/mL
same,MIC,Staphylococcus aureus [31],4 µg/mL
same,MIC,Klebsiella pneumoniae [32],16 µg/mL
same,MIC,Enterobacteriaceae [33],32 µg/mL
same,MIC,Staphylococcus aureus [34],16 µg/mL
same,MIC,Enterobacteriaceae [35],16 µg/mL
same,MIC,Staphylococcus aureus [36],4 µg/mL
same,MIC,Klebsiella pneumoniae [37],16 µg/mL
same,MIC,Escherichia coli [38],8 µg/mL
same,Activity,Escherichia coli [39],Active
same,Activity,Escherichia coli [40],Active
same,MIC,Klebsiella pneumoniae [41],16 µg/mL
